Assay results: ChEMBL document CHEMBL1146100, “Refinement of the benzodiazepine receptor site topology by structure-activity relationships of new N-(heteroarylmethyl)indol-3-ylglyoxylamides” (J Med Chem, 2006)

Key:
[1] = target: GABA A receptor alpha-2/beta-2/gamma-2 (Rattus norvegicus, UniProt P18508+P23576+P63138); experiment: Displacement of [3H]flumazenil from rat GABA-Aalpha2 receptor plus beta-2-gamma-2 in HEK293 cells; format: cell-based
Method in brief: (§1)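 Membranes from HEK293 cells stably expressing rat GABA-A subtypes (37 °C, 5% CO2, DMEM/F-12 with 10% FBS). Cells harvested, homogenized in 10 mM potassium phosphate pH 7.4, centrifuged at 48 000g for 30 min at 4 °C, washed twice, resuspended in the same buffer plus 100 mM KCl. Incubated with 1-2 nM [3H]flumazenil for 1 h at 4 °C to equilibrium. Nonspecific binding defined with 10^-5 M diazepam.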

[2] = target: GABA-A receptor; anion channel; experiment: Displacement of [3H]flumazenil from GABA-A receptor in bovine brain membranes; format: cell membranes, Bos taurus
[3] = target: GABA A receptor alpha-5/beta-3/gamma-2 (Rattus norvegicus) (UniProt P18508+P19969+P63079); experiment: Inhibition of [3H]flumazenil binding to rat GABA-Aalpha5 receptor plus beta-3-gamma-2 at 10 uM in HEK293 cells; format: cell-based
[4] = target: GABA-A receptor; alpha-1/beta-2/gamma-2 (Rattus norvegicus, UniProt P18508+P62813+P63138); experiment: Displacement of [3H]flumazenil from rat GABA-Aalpha1 receptor plus beta-2-gamma-2 in HEK293 cells; format: cell-based; method in brief: as §1
[5] = target: GABA A receptor alpha-5/beta-3/gamma-2 (Rattus norvegicus, UniProt P18508+P19969+P63079); experiment: Displacement of [3H]flumazenil from rat GABA-Aalpha5 receptor plus beta-3-gamma-2 in HEK293 cells; format: cell-based; method in brief: as §1
[6] = target: GABA A receptor alpha-2/beta-2/gamma-2 (Rattus norvegicus) (UniProt P18508+P23576+P63138); experiment: Inhibition of [3H]flumazenil binding to rat GABA-Aalpha2 receptor plus beta-2-gamma-2 at 10 uM in HEK293 cells; format: cell-based

Sequence of GABA A receptor alpha-5/beta-3/gamma-2 (P18508 whole entry): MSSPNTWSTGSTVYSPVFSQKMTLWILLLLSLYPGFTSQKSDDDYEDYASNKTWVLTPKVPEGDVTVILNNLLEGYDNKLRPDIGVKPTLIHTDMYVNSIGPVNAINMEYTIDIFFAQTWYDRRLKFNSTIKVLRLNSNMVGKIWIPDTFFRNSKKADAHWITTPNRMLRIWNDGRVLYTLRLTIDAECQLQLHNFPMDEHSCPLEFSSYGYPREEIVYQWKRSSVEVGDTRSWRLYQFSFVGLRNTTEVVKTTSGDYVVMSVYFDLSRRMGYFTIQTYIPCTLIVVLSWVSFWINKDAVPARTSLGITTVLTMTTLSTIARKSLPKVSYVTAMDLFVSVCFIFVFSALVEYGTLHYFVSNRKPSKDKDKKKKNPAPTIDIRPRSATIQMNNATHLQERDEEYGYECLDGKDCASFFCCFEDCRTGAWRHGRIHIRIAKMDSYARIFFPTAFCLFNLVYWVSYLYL
Sequence of GABA A receptor alpha-5/beta-3/gamma-2 (P19969 whole entry): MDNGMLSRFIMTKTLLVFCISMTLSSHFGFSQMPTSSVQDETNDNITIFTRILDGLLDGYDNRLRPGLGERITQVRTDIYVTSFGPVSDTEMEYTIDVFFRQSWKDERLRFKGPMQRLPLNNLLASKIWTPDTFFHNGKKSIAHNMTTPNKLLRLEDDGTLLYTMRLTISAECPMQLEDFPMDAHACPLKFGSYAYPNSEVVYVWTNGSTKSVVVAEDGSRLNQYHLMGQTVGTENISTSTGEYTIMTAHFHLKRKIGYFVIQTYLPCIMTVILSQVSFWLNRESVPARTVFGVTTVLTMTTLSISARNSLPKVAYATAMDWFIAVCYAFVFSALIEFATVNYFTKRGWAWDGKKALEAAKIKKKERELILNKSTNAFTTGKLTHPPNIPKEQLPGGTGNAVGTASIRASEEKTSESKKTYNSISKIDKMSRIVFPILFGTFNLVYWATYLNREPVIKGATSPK
Sequence of GABA A receptor alpha-5/beta-3/gamma-2 (P63079 whole entry): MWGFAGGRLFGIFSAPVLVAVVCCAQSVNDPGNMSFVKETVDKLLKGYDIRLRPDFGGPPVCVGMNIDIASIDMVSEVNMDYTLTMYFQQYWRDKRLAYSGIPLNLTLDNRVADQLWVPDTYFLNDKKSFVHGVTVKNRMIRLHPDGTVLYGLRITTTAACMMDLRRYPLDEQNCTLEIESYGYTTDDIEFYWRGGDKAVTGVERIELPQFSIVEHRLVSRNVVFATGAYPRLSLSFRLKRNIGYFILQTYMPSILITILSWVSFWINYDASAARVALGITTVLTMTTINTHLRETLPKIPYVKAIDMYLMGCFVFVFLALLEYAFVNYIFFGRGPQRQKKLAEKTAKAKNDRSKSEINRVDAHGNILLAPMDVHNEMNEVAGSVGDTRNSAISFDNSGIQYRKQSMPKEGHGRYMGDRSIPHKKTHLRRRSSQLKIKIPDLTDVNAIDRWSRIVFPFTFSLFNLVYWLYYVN
Sequence of GABA A receptor alpha-2/beta-2/gamma-2 (P18508 whole entry): as the sequence (P18508 whole entry) above
Sequence of GABA A receptor alpha-2/beta-2/gamma-2 (P23576 whole entry): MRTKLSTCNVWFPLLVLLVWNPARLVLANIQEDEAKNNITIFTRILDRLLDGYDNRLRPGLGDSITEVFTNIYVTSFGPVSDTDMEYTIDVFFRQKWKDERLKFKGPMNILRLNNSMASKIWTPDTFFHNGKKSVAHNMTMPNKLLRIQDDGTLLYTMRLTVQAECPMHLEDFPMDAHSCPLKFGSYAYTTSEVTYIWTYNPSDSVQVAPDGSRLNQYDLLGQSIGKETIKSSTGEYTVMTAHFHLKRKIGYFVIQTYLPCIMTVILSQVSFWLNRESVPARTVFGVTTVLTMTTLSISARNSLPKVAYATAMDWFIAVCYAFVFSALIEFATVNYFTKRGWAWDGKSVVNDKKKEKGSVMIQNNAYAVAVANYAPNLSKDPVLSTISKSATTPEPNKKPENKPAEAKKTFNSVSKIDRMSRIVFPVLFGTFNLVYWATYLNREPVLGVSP
Sequence of GABA A receptor alpha-2/beta-2/gamma-2 (P63138 whole entry): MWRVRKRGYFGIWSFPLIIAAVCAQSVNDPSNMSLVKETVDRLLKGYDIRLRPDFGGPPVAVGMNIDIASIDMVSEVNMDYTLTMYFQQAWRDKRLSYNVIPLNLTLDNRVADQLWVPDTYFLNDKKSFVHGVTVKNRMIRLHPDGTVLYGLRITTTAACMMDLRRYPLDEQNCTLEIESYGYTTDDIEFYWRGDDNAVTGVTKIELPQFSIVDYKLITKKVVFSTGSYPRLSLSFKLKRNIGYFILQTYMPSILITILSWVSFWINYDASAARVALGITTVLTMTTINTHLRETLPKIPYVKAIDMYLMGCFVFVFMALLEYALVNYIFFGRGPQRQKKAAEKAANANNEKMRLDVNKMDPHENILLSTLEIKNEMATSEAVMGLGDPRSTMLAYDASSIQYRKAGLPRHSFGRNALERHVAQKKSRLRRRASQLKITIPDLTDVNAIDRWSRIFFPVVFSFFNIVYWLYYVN
Sequence of GABA-A receptor; alpha-1/beta-2/gamma-2 (P18508 whole entry): as the sequence (P18508 whole entry) above
Sequence of GABA-A receptor; alpha-1/beta-2/gamma-2 (P62813 whole entry): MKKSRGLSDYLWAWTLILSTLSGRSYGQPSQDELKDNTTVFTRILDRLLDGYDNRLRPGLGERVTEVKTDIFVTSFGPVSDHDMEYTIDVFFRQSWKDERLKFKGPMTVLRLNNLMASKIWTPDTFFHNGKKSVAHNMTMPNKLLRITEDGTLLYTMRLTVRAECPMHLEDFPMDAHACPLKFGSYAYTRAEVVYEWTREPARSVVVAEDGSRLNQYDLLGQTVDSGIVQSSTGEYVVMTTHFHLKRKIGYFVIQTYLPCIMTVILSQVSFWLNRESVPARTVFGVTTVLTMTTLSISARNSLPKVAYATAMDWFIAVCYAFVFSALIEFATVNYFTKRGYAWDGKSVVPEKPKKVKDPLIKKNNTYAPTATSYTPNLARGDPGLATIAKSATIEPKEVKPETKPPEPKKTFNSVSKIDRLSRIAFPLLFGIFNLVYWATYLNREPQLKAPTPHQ
Sequence of GABA-A receptor; alpha-1/beta-2/gamma-2 (P63138 whole entry): as the sequence (P63138 whole entry) above

| Compound | Ki [2] | further results |
| --- | --- | --- |
| O=C(NCc1ncc[nH]1)C(=O)c1c[nH]c2ccccc12 | 1750 nM | – |
| O=C(NCc1ccncc1)C(=O)c1c[nH]c2ccccc12 | 426 nM | – |
| O=C(NCc1ncc[nH]1)C(=O)c1c[nH]c2ccc([N+](=O)[O-])cc12 | > 10000 nM | – |
| O=C(NCc1cc2ccccc2[nH]1)C(=O)c1c[nH]c2ccc([N+](=O)[O-])cc12 | > 10000 nM | – |
| O=C(NCc1ccccn1)C(=O)c1c[nH]c2ccc([N+](=O)[O-])cc12 | 439 nM | – |
| O=C(NCc1ccco1)C(=O)c1c[nH]c2ccccc12 | 324 nM | – |
| O=C(NCc1ccoc1)C(=O)c1c[nH]c2ccccc12 | 447 nM | – |
| O=C(NCc1ccncc1)C(=O)c1c[nH]c2ccc([N+](=O)[O-])cc12 | 770 nM | – |
| O=C(NCc1cccnc1)C(=O)c1c[nH]c2ccc([N+](=O)[O-])cc12 | 483 nM | – |
| O=C(NCc1cc2ccccc2[nH]1)C(=O)c1c[nH]c2ccccc12 | 1130 nM | – |
| O=C(NCc1ccccn1)C(=O)c1c[nH]c2ccccc12 | 6000 nM | – |
| O=C(NCc1ccc[nH]1)C(=O)c1c[nH]c2ccccc12 | 531 nM | inhibition [6]: 47%; Ki [5]: 1500 nM; Ki [4]: 271 nM |
| Cn1cccc1CNC(=O)C(=O)c1c[nH]c2ccccc12 | 4590 nM | – |

The next compounds have a lower Ki [2] than those just listed; values first:

| Ki [2] | Compound | further results |
| --- | --- | --- |
| 285 nM | O=C(NCc1cccs1)C(=O)c1c[nH]c2ccccc12 | – |
| 249 nM | Cc1ccc(CNC(=O)C(=O)c2c[nH]c3ccccc23)o1 | – |
| 212 nM | O=C(NCc1ccsc1)C(=O)c1c[nH]c2ccccc12 | – |
| 204 nM | O=C(NCc1cc[nH]c1)C(=O)c1c[nH]c2ccccc12 | inhibition [6]: 46%; Ki [5]: 681 nM; Ki [4]: 272 nM |
| 148 nM | O=C(NCc1ccsc1)C(=O)c1c[nH]c2ccc([N+](=O)[O-])cc12 | – |
| 134 nM | Cn1cccc1CNC(=O)C(=O)c1c[nH]c2ccc([N+](=O)[O-])cc12 | – |
| 128 nM | O=C(NCc1cccs1)C(=O)c1c[nH]c2ccc([N+](=O)[O-])cc12 | – |
| 105 nM | O=C(NCc1cccnc1)C(=O)c1c[nH]c2ccccc12 | – |
| 33 nM | O=C(NCc1ccc[nH]1)C(=O)c1c[nH]c2ccc([N+](=O)[O-])cc12 | Ki [1]: 585 nM; inhibition [3]: 5%; Ki [4]: 73.5 nM |
| 22 nM | O=C(NCc1ccoc1)C(=O)c1c[nH]c2ccc([N+](=O)[O-])cc12 | Ki [1]: 236 nM; inhibition [3]: 9%; Ki [4]: 56.6 nM |
| 21 nM | O=C(NCc1cc[nH]c1)C(=O)c1c[nH]c2ccc([N+](=O)[O-])cc12 | Ki [1]: 154 nM; Ki [5]: 1600 nM; Ki [4]: 9.2 nM |
| 15.6 nM | Cc1ccc(CNC(=O)C(=O)c2c[nH]c3ccc([N+](=O)[O-])cc23)o1 | – |
| 12.6 nM | O=C(NCc1ccco1)C(=O)c1c[nH]c2ccc([N+](=O)[O-])cc12 | Ki [1]: 155 nM; inhibition [3]: 28%; Ki [4]: 20 nM |
